From PubChem
The sample as a whole holds a higher share of hits than the screen did.
HUVEC inhibit: inhibitors of HUVEC proliferation, primary screen, cell-based, 384-well. viability, % at 10 µM (by protocol). CellTiter-Glo luminescence, 72 h; active compounds read low. actives 1.1% (n = 86,000). AID 648, 2007;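 active = viability at or below 30%; inactive = viability above 30%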;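 note: 100% = median luminescence of DMSO-only cell control wells on each plate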
HCT116 bCat-KO: primary screen for growth suppressors in beta-catenin knockout HCT116 cells (colon tumor, human); HCT116 beta-catenin knockout viability, CellTiter-Glo, 60 h; active compounds read low; viability, % at 10 µM; actives 1.5% (n = 140,000);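 active = viability at or under a set limit, the compound median less 4 SD, cut at about 6% in these data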;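 note: 0% = Hyamine 1622 control at 20 µM and 100% = untreated cell control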
Fibroblast inh: antiproliferative effect on LL 47 fibroblasts – human, LL 47 cells, CellTiter-Glo luminescence, primary screen | LL 47 human lung fibroblast viability, ATP luminescence; active compounds read low | viability, % at 10 µM | actives 1.1% (n = 85,000) | AID 719, 2007;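 active = viability at or below 50% in the single dose screen; inactive = viability above 50%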;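 note: compound exposure lasted 72 h before the ATP readout; 100% = median luminescence of untreated cell-only wells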
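Test system: LL 47 human lung fibroblasts / Incubation: 72 h compound exposure at 37 °C after overnight plating / Technique: luminescent ATP detection, CellTiter-Glo / Compound dosing: 0.1% DMSO in all compound wells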
H69AR inhibit: proliferation blockers of H69AR lung cancer cells, primary screen, cell-based, human, 86K library. viability, % at 10 µM. actives 6% (n = 85,000). AID 598, 2007. H69AR lung tumor viability, ATP luminescence, 72 h; active compounds read low;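 active = viability at or below 40%; inactive = viability above 40%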;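 note: multidrug resistant small cell line overexpressing MRP-1 efflux transporter; 100% = mean luminescence of untreated control wells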
HCT116 PTEN-null: growth suppression of PTEN-null HCT116, primary screen, cell-based, CellTiter-Glo; HCT116 PTEN-null viability, 60 h; active compounds read low; viability, % at 10 µM; actives 1.2% (n = 140,000);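 active = viability at or below a set limit, 4 SD under the median of all tested compounds, cut at about 3.7% in these data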;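 note: PTEN knockout HCT116 line with beta catenin targeted HCT116 as companion control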
The depositor's hits bear a star; nt = not tested or not shown.

SMILES	HUVEC inhibit	HCT116 bCat-KO	Fibroblast inh	H69AR inhibit	HCT116 PTEN-null
O=C(c1cccs1)n1nc(-c2ccc(Cl)cc2)nc1NCc1ccco1	95	44	98	77	56
C=CCn1c(SCC(=O)Nc2ccccc2C)nc2sc(C)c(C)c2c1=O	83	84	93	31*	99
COC(=O)c1ccc(Cl)c(NC(=O)NC2CCCCC2)c1	87	95	102	29*	99
CCCOc1ccc(CN(CCC#N)C(=S)NC(=O)c2ccccc2)cc1	nt	26	nt	nt	22
CCOC(=O)Cn1c(=NC(=O)c2sc3ccccc3c2Cl)sc2cc(S(N)(=O)=O)ccc21	nt	26	nt	nt	2.8*
Cc1cc(C)n(-c2nc(SCC(=O)Nc3nccs3)c3c4c(sc3n2)COC(C)(C)C4)n1	61	73	69	47	84
O=[N+]([O-])c1ccc(Sc2ccccc2)nc1	nt	102	nt	nt	100
O=C(/C=C/c1ccccc1)NC(NC(=S)Nc1cccc(Cl)c1)C(Cl)(Cl)Cl (stereo unspecified)	nt	10	nt	nt	2.9*
CCN1CCc2c(sc(NC(=O)Nc3ccc(Cl)c(Cl)c3)c2C(N)=O)C1	nt	14	nt	nt	3.8*
CCOC(=O)c1ccccc1OCc1cc(/C=N/n2cnnc2)ccc1OC	86	71	94	35*	73
CCC(O)CNc1nc(-n2nc(C)cc2C)nc2sc3c(c12)CCCC3 (stereo unspecified)	104	nt	80	8.4*	nt
COC(=O)Cn1c(=NC(=O)c2ccc(OC)c(OC)c2)sc2cc(OC)ccc21	nt	94	nt	nt	96
O=C(Nc1nc2cc3c(cc2s1)OCO3)C1=COCCO1	50	45	80	26*	48
Cn1c(SCC(=O)Nc2ccc3c(c2)OCCO3)nnc1-c1ccccn1	97	102	104	88	103
CCOC(=O)Cc1cc(-c2ccc(F)cc2)nc2ccc3ccccc3c12	nt	86	nt	nt	89
Cc1nnc2n(-c3ccccc3)c(=O)c3c4c(sc3n12)COC(C(C)C)C4 (stereo unspecified)	99	97	101	79	95
CCOc1cc(N2CCOCC2)c(OCC)cc1NC(=O)COc1ncnc2ccc(Br)cc12	73	66	42*	47	69
COC(=O)c1ccccc1NS(=O)(=O)c1ccc2c3c(cccc13)C(=O)N2	97	nt	90	83	nt
Cc1cc(C)cc(NC(N)=S)c1	nt	81	nt	nt	91
O=C(CSc1nnc(Cc2ccccc2)n1-c1cccc(Cl)c1)NNC(=O)Cc1ccccc1	nt	102	nt	nt	104
Cc1c(CC(C)C)nc(N)c(C#N)c1-c1ccccc1	84	70	92	24*	70
Cc1ccccc1/C=N/Nc1ccnc2cc(Cl)ccc12	nt	11	nt	nt	7
CCOc1ccc(S(=O)(=O)Nc2cc(Cl)ccc2O)cc1	80	61	96	17*	59
CC(=O)N1CCN(c2ccccc2NC(=O)COc2ccc(Br)cc2)CC1	88	86	96	89	89
COC(=O)Sc1nc(N2CCOCC2)c2c(c1C#N)CC(C)(C)OC2	81	109	92	47	108
SMILES	HUVEC inhibit	HCT116 bCat-KO	Fibroblast inh	H69AR inhibit	HCT116 PTEN-null
CC(C)(C)NC(=O)CSc1ncnc2c1nnn2Cc1ccccc1Cl	89	4.1*	59	3.0*	3.2*
Cc1ccc(Cn2c(=O)c3c(nc4n3CCCN4Cc3ccccc3)n(C)c2=O)cc1	89	82	95	61	85
NC(=O)c1cccnc1Nc1ccccc1Cl	nt	98	nt	nt	100
Cc1c(Cl)cccc1Nc1nc(N)nc(CSc2ncccn2)n1	100	82	85	1.4*	79
CCC(=O)OCCNc1cc(Sc2nc3ccccc3s2)c2nonc2c1[N+](=O)[O-]	56	4.1*	3.7*	1.3*	3.7*
CCn1c(=N)n(CC(=O)c2ccc(OC)cc2)c2ccccc21	nt	47	nt	nt	42
O=C(Cc1cccc2ccccc12)NC(NC(=S)Nc1ccccc1Cl)C(Cl)(Cl)Cl (stereo unspecified)	nt	38	nt	nt	16
COc1ccccc1NC(=O)C1=C(C)Nc2nnnn2C1c1cccc(C)c1 (stereo unspecified)	74	54	85	30*	64
O=C(c1ccccc1OCc1ccccc1Br)N1CCN(c2ncccn2)CC1	73	51	74	28*	40
Cc1ccc(/C=C/C2=Cc3c(sc(NC(=O)CSc4n[nH]c(N)n4)c3C#N)C(C)(C)C2)o1	73	53	68	29*	59
COc1cccc(-n2sc3c(c2=S)-c2cc(OC)ccc2NC3(C)C)c1	nt	39	nt	nt	35
CC1=CCC(/C=N\Nc2nnc3c(n2)[nH]c2ccccc23)CC1 (stereo unspecified)	nt	88	nt	nt	96
CC(=O)c1ccc(N(C(=O)CS(=O)CC(=O)Nc2ccc(F)cc2)C(C(=O)NC2CCCCC2)c2cccs2)cc1 (stereo unspecified)	nt	90	nt	nt	93
CN1CCN(C2=Cc3cc(Cl)ccc3Sc3cc(F)ccc32)CC1	4.9*	1.3*	87	51	7
COc1ccc2[nH]c(=O)c(CN(Cc3ccco3)C(=O)c3ccccc3)cc2c1	109	79	100	59	84
COc1ccc(N=CC2=C(O)c3ccccc3C2=O)cc1	83	73	104	35*	60
COc1ccccc1C(CCNS(=O)(=O)c1ccc(C)cc1)c1ccco1 (stereo unspecified)	nt	87	nt	nt	82
COc1ccc(C(=O)N2c3ccccc3C=CC2C#N)cc1 (stereo unspecified)	nt	28	nt	nt	38
O=C(O)c1cc2c([nH]c1=O)CCCC2	101	86	106	112	92
CNS(=O)(=O)c1ccc(NC(=O)c2ccccn2)cc1	nt	107	nt	nt	104
CC(NC(=O)Nc1nnc(C(F)(F)F)s1)(C(F)(F)F)C(F)(F)F	28*	2.4*	28*	6.2*	1.8*
Oc1c(I)cc(Cl)c2cccnc12	12*	18	70	8.3*	8
COC12NC(=O)N(C)C1(OC)C(=O)N(C)C(=O)N2C (stereo unspecified)	nt	107	nt	nt	101
O=C(OCc1ccccc1)c1cn(-c2ccccc2)nc1-c1ccncc1	82	92	103	54	86
CC(C)Cc1nc2oc3c(N4CCN(C)CC4)ncnc3c2c2c1CCCC2	94	89	104	84	85
Cc1ccccc1Cn1nnc2c1C(=O)c1ccccc1C2=O	2.1*	60	32*	12*	57
Cc1ccc(-c2nc3ccccc3s2)cc1S(=O)(=O)N1CCCC1	108	67	97	32*	64
Cc1ccccc1Cn1c(=O)n(CC2CCC(C(=O)NCCc3ccccc3)CC2)c(=O)c2ccccc21 (stereo unspecified)	nt	54	nt	nt	19
